≈ marks a conversion by molar mass, not a printed value.
Legend:
[1] = Static in vitro digestion simulation; format: in vitro ADME, human; conditions: oral, gastric and intestinal phases, 37 °C
Outline: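 Static digestion of 50 mg test compound ran at 37 °C with stirring. Oral phase: saliva pH 7.0 (1.5 mM CaCl₂, 75 U/mL amylase), sampled at 5 min. Samples were heat-stopped (100 °C, 5 min), centrifuged and filtered, and glucose was measured by kit.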

[2] = tested on: mammalian mucosal α-glucosidase (rat intestinal acetone powder, RIAP); test: Glucose generation rate; format: in vitro ADME; conditions: 5 mg/mL substrate, RIAP-derived α-glucosidase, 2 h
Outline: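 Rat intestinal acetone powder (0.5 g) was extracted in 10 mL 100 mM sodium phosphate (pH 6.2) at 4 °C for 24 h and centrifuged. The supernatant was freeze-dried and re-dissolved in 10 mL of the same buffer as α-glucosidase. Test compound at 5 mg/mL was incubated with the enzyme. Aliquots were taken at 0, 10, 20, 30, 60 and 120 min, heat-inactivated for 10 min, and glucose was measured with a glucose assay kit.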

[3] = vs sucrose; stated without own test, ref not given; cited from earlier work
[4] = Water solubility evaluation; format: physicochemical; conditions: deionized water
Outline: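 Compound was added to deionized water to supersaturation and stirred for 24 h at 25 °C. The mixture was centrifuged at 8000 × g, 25 °C, for 20 min. The supernatant was freeze-dried and the residue weighed.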

HFD-fed C57BL/6 N mice [5] = test: HFD-induced obesity in mice: body weight, intake, tissue weight, histology; format: in vivo, mouse; conditions: 0.2 g/L in drinking water, 16 weeks
Outline: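 Eight-week-old C57BL/6N mice were kept on a 60% kcal-fat HFD for 16 weeks with test compound at 0.2 g/L in drinking water ad libitum, or plain water. Estimated intake was about 0.675 mg/mouse/day. Body weight was taken weekly and food/water every other day (n = 10). Median-weight mice gave formalin-fixed paraffin sections (gWAT 7 μm, liver 5 μm), H&E stained (n = 5). Adipocyte size came from about 3,000 cells, four images per mouse. Data are mean ± SEM.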

HFD-fed C57BL/6 N mice [6] = test: Serum analysis of HFD-fed mice; format: in vivo, mouse; conditions: 0.2 g/L in drinking water, 16 weeks
Outline: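 After 16 weeks of 60% kcal-fat HFD with test compound at 0.2 g/L in drinking water or plain water, mice were euthanised with CO2. Blood was taken by cardiac puncture. An automated chemistry analyser measured serum cholesterol, TG, ALT, AST and glucose (n = 5 per group). Data are mean ± SEM with one-way ANOVA and Dunnett's or Tukey's test.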

[7] = Thermogravimetric analysis; format: physicochemical; conditions: TGA
rats = conditions: cited from earlier work
[8] = TGA; cited from earlier work
[9] = pH stability in Britton–Robinson buffer; format: physicochemical
Outline: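 Compound was dissolved at 0.05% (w/v) in Britton–Robinson buffer over pH 1.4–10. The amount remaining was quantified by HPLC.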

[10] = Storage stability in aqueous solution; format: physicochemical; conditions: 1 month, 25 °C
Outline: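 Aqueous solutions of 1–2% (w/v) were held at 25 °C for up to 1 month. Compound remaining in the supernatant at 0, 7, 15 and 30 days was quantified by HPLC.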

HFD-fed C57BL/6 N mice [11] = test: Immunoblot of tissue lysates from HFD-fed mice; format: in vivo, mouse; conditions: 0.2 g/L in drinking water, 16 weeks
Outline: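 Mice were on a 16-week 60% kcal-fat HFD with test compound at 0.2 g/L in drinking water or plain water. Liver, gWAT and BAT lysates came from median-body-weight mice. Equal protein was run on SDS-PAGE, transferred to nitrocellulose and blocked in 5% skim milk. Primary antibodies (ACC, FAS, UCP1, p-PLIN, HSP90) ran overnight at 4 °C, then secondary 2–3 h at room temperature. Detection was by ECL with band densitometry, n = 4 per group.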

## C=C1C[C@@]23CC[C@H]4[C@@](C)(CCC[C@@]4(C)C(=O)O[C@@H]4O[C@H](CO)[C@@H](O)[C@H](O)[C@H]4O)[C@@H]2CC[C@]1(O[C@@H]1O[C@H](CO)[C@@H](O)[C@H](O)[C@H]1O[C@@H]1O[C@H](CO)[C@@H](O)[C@H](O)[C@H]1O)C3 [ST, stevioside]
[1]
  Hydrolysis in in vitro simulated digestion: 2%
[2]
  Glucose released: almost no glucose release
[3]
  Sweetness relative to sucrose: 250 times
[4]
  solubility at 24 h: 11 ± 3.11 mg/mL (≈ 13.6 mM)

## rebaudioside A [Reb A]
[1]
  Hydrolysis in in vitro simulated digestion: 2%
HFD-fed C57BL/6 N mice [5]
  Crown-like structure (CLS) in gWAT, inflammatory indicator: significantly increased
  Number of large adipocytes in gWAT: remained unchanged
  Water intake and food consumption: comparable across the groups
  gWAT weight: did not increase
HFD-fed C57BL/6 N mice [5]; vs control
  Body weight: no effect
HFD-fed C57BL/6 N mice [6]
  Serum TG: remained unchanged
  Serum cholesterol: remained unchanged
[2]
  Glucose released: almost no glucose release
[7]
  Temperature at which second-stage mass loss commenced: 280–290 °C
[7]; 597 °C
  Initial mass retained at 597 °C: 9.92 ± 0.45%
[7]; stage commencing at approximately 280–290 °C
  Initial mass retained, second-stage mass loss: 19.89 ± 1.67%
rats
  No-observed-adverse-effect level (NOAEL): 4100 mg/kg/day
[8]
  Second-stage mass loss temperature previously reported: 284.71 °C
[9]; pH 1.4, 0.05% (w/v) in Britton–Robinson buffer
  Initial concentration retained at pH 1.4: 25.26 ± 3.19%
[9]; pH 2, 0.05% (w/v) in Britton–Robinson buffer
  Initial concentration retained at pH 2: 82.67 ± 2.39%
[9]; pH 10, 0.05% (w/v) in Britton–Robinson buffer
  Initial concentration retained at pH 10: 84.56 ± 1.68%
[10]; 1% (w/v)
  Initial concentration remaining after storage, 1% (w/v) aqueous solution: 52.61 ± 1.69%
[10]; 2% (w/v)
  Initial concentration remaining after storage, 2% (w/v) aqueous solution: 32.14 ± 3.78%
HFD-fed C57BL/6 N mice [11]
  ACC protein expression in liver: increased
HFD-fed C57BL/6 N mice [11]; vs control
  p-PLIN protein level in gWAT: substantially decreased
[3]
  Sweetness relative to sucrose: 250 times
[4]; stirred 24 h at 25 °C
  Water solubility: 5.10 ± 2.93 mg/mL

From publication PMC12618661 (NPJ Science of Food, 2025)
